1 molecule from ChEMBL document CHEMBL4406851, “Design, synthesis and biological evaluation of cinnamic acid derivatives with synergetic neuroprotection and angiogenesis effect” (Eur J Med Chem, 2019) can be followed below.

By EC50 is commonly meant the concentration at which the effect is half-maximal.

The source made the active and inactive calls. No cut-off for these calls is given here.

Assay [1] concerns SH-SY5Y. The experiment in a line: Protection against H2O2-induced apoptosis in human SH-SY5Y cells assessed as decrease in nuclear fragmentation preincubated for 24 hrs followed by H2O2 addition measured after 4 hrs by DAPI staining based inverted phase contrast microscopic analysis. The assay is classed as functional, cell-based. An outline of the steps:
(§1)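 Cells at 3.5×10^4 cells/mL in 24-well plates were pretreated 24 h with compound at three concentrations, then H2O2 (4.8 mM stock) for 4 h. After PBS washes, cells were fixed in 4% paraformaldehyde/70% cold ethanol for 10 min. Staining was 6% Giemsa or DAPI for 5 min in the dark. Random fields were photographed at 200× by microscope, alongside control and model groups.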

The subject of assay [2] is Chorioallantoic membrane. The experiment in a line: Induction of angiogenesis in chicken chorioallantoic membrane assessed as increase in vascular density at 1 mg/ml measured after 48 hrs by dissecting microscopic analysis. To be noted: Gallus gallus. The assay is classed as functional, cell membranes. An outline of the steps: (§2)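 Fertile eggs were incubated 7 days at 37 °C and 60% humidity. A small window was opened at one end and the membrane was wetted with a drop of sterile saline. Test solution (0.5, 1 or 2 mg/mL) was applied to the allantoic membrane, with PBS for controls. After 48 h the membrane was separated from the shell, then viewed and photographed under a dissecting microscope.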

The subject of assay [3] is HBMEC-2. The experiment in a line: Protection against H2O2-induced apoptosis in human HBMEC2 cells assessed as decrease in number of irregular cells preincubated for 24 hrs followed by H2O2 addition measured after 4 hrs by DAPI staining based inverted phase contrast microscopic analysis. The assay is classed as functional, cell-based. Summed up: as §1
Assay [4] can be described thus: Inhibition of H2O2-induced apoptosis in human HBMEC2 cells assessed as normal cells at 1.56 uM preincubated for 24 hrs followed by H2O2 addition measured after 4 hrs by Annexin V-FITC/propidium iodide staining based flow cytometry (reference value: 62.1 %). The class given is functional, HBMEC-2. On the set-up: scale not given: the % may be the effect or the level left. Summed up: (§3)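 Cells were seeded at 3.5×10^4 cells/mL in 6-well plates at 37 °C, 5% CO2. Compound was added at three concentrations for 24 h, then H2O2 (4.8 mM stock solution) to model and drug wells for 4 h. Cells were collected, washed in cold PBS and resuspended in annexin-binding buffer. Staining was annexin V-FITC 10 min, then PI 5 min, in the dark, followed by flow cytometry with quadrant gating.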
For orientation: In flow cytometry, cells or beads pass a laser one at a time.

Assay [5] deals with HBMEC-2. Briefly: Inhibition of H2O2-induced apoptosis in human HBMEC2 cells preincubated for 24 hrs followed by H2O2 addition measured after 4 hrs by Annexin V-FITC/propidium iodide staining based flow cytometry. The assay is classed as functional, cell-based. Summed up:
as §3

For assay [6], the system named is SH-SY5Y. The experiment in a line: Protection against H2O2-induced mitochondrial dysfunction in human SH-SY5Y cells assessed as recovery of mitochondrial membrane potential at 1.56 to 6.25 uM preincubated for 24 hrs followed by H202 addition measured after 4 hrs by Rh123 staining based inverted light microscopic analysis. The assay is classed as functional, cell-based. An outline of the steps: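 Cells in 96-well plates (3.5×10^4 cells/mL) were grown 24 h. They were pretreated 24 h with compound at three concentrations, then exposed to H2O2 (4.8 mM stock) for 4 h. Medium was removed and Rh123 added for 30 min at 37 °C. Cells were washed twice in cold PBS and examined immediately under an inverted microscope for green fluorescence.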

Assay [7] relates to SH-SY5Y. Briefly: Inhibition of H2O2-induced apoptosis in human SH-SY5Y cells assessed as necrotic cells at 1.56 uM preincubated for 24 hrs followed by H2O2 addition measured after 4 hrs by Annexin V-FITC/propidium iodide staining based flow cytometry (reference value: 0.9 %). The class given is functional. Details: scale not given: the % may be the effect or the level left. Summed up:
as §3

Assay [8] has as its system SH-SY5Y. Briefly: Inhibition of H2O2-induced apoptosis in human SH-SY5Y cells assessed as necrotic cells at 3.13 uM preincubated for 24 hrs followed by H2O2 addition measured after 4 hrs by Annexin V-FITC/propidium iodide staining based flow cytometry (reference value: 0.9 %). The class given is functional. On the set-up: scale not given: the % may be the effect or the level left. Summed up: as §3

Assay [9] concerns SH-SY5Y. Briefly: Inhibition of H2O2-induced apoptosis in human SH-SY5Y cells assessed as late apoptotic cells at 1.56 uM preincubated for 24 hrs followed by H2O2 addition measured after 4 hrs by Annexin V-FITC/propidium iodide staining based flow cytometry (reference value: 26.5 %). The assay is classed as functional. Details: scale not given: the % may be the effect or the level left. Summed up: as §3

Assay [10] relates to HBMEC-2. The experiment in a line: Protection against H2O2-induced apoptosis in human HBMEC2 cells assessed as increase in cell number at 1.56 to 6.25 uM preincubated for 24 hrs followed by H2O2 addition and measured after 4 hrs by Giemsa staining based inverted phase contrast microscopic analysis. The assay is classed as functional. Summed up:
as §1

The subject of assay [11] is HBMEC-2. The experiment in a line: Protection against H2O2-induced apoptosis in human HBMEC2 cells assessed as reduction in cell disruption at 1.56 to 6.25 uM preincubated for 24 hrs followed by H2O2 addition measured after 4 hrs by Giemsa staining based inverted phase contrast microscopic analysis. The assay is classed as functional. Summed up:
as §1

The subject of assay [12] is SH-SY5Y. Briefly: Neuroprotective activity against H2O2-induced cell damage in human SH-SY5Y cells assessed as increase in cell viability preincubated for 24 hrs followed by H2O2 addition and measured after 4 hrs by MTT assay. The assay is classed as functional, cell-based. An outline of the steps: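 Cells at 3.5×10^4 cells/mL in 96-well plates were grown 24 h (37 °C, 5% CO2). Test agent was added at five concentrations for 24 h, then H2O2 (4.8 mM stock) to model and drug wells. After PBS washes, MTT (5 mg/mL) was added for 4 h, formazan was dissolved in DMSO and OD was read at 550 nm. Proliferation rate = (drug − injury OD)/(control − injury OD). EC50 came from a formula using maximum concentration and summed, maximal and minimal rates.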
(Formazan colour is commonly taken as a measure of viable cells.)

Assay [13] concerns Chorioallantoic membrane. The experiment in a line: Induction of angiogenesis in chicken chorioallantoic membrane assessed as increase in microvessel formation at 1 mg/ml measured after 48 hrs by dissecting microscopic analysis. The class given is functional, cell membranes. The conditions noted are these: Gallus gallus. Summed up: as §2
The subject of assay [14] is SH-SY5Y. The experiment in a line: Protection against H2O2-induced apoptosis in human SH-SY5Y cells assessed as increase in cell number at 1.56 to 6.25 uM preincubated for 24 hrs followed by H2O2 addition measured after 4 hrs by Giemsa staining based inverted phase contrast microscopic analysis. The assay is classed as functional. Summed up:
as §1

A short description of assay [15]: Inhibition of H2O2-induced apoptosis in human HBMEC2 cells assessed as necrotic cells at 3.13 uM preincubated for 24 hrs followed by H2O2 addition measured after 4 hrs by Annexin V-FITC/propidium iodide staining based flow cytometry (reference value: 0.4 %). The assay is classed as functional, HBMEC-2. Details: scale not given: the % may be the effect or the level left. Summed up: as §3

The test system of assay [16] is HBMEC-2. The experiment in a line: Protection against H2O2-induced apoptosis in human HBMEC2 cells assessed as increase in cell number preincubated for 24 hrs followed by H2O2 addition measured after 4 hrs by DAPI staining based inverted phase contrast microscopic analysis. The assay is classed as functional. Summed up: as §1
Assay [17] relates to SH-SY5Y. The experiment in a line: Protection against H2O2-induced apoptosis in human SH-SY5Y cells assessed as increase in cell number preincubated for 24 hrs followed by H2O2 addition measured after 4 hrs by DAPI staining based inverted phase contrast microscopic analysis. The class given is functional. An outline of the steps: as §1
Assay [18] relates to SH-SY5Y. Briefly: Protection against H2O2-induced apoptosis in human SH-SY5Y cells assessed as decrease in number of irregular cells preincubated for 24 hrs followed by H2O2 addition measured after 4 hrs by DAPI staining based inverted phase contrast microscopic analysis. The assay is classed as functional, cell-based. An outline of the steps:
as §1

The nature of assay [19]: Inhibition of H2O2-induced apoptosis in human HBMEC2 cells assessed as necrotic cells at 6.25 uM preincubated for 24 hrs followed by H2O2 addition measured after 4 hrs by Annexin V-FITC/propidium iodide staining based flow cytometry (reference value: 0.4 %). Details: scale not given: the % may be the effect or the level left. The assay is classed as functional, HBMEC-2. An outline of the steps:
as §3

Assay [20] is described as follows: Inhibition of H2O2-induced apoptosis in human HBMEC2 cells assessed as normal cells at 3.13 uM preincubated for 24 hrs followed by H2O2 addition measured after 4 hrs by Annexin V-FITC/propidium iodide staining based flow cytometry (reference value: 62.1 %). The class given is functional, HBMEC-2. On the set-up: scale not given: the % may be the effect or the level left. Summed up: as §3

In assay [21] the test system is SH-SY5Y. Briefly: Inhibition of H2O2-induced apoptosis in human SH-SY5Y cells assessed as normal cells at 1.56 uM preincubated for 24 hrs followed by H2O2 addition measured after 4 hrs by Annexin V-FITC/propidium iodide staining based flow cytometry (reference value: 67.2 %). The assay is classed as functional. Details: scale not given: the % may be the effect or the level left. An outline of the steps:
as §3

Consider `COc1cc(CNC(=O)/C=C/c2cc(OC)c(OC)cc2OC)ccc1O`, for which the Activity entry in [1] was “Dose-dependent effect”; in [3], “Dose-dependent effect”; in assay [4] it was 70.6%; in assay [7], 1.4%; in [8], 0.1%; in [9] it was 23.9%. For the same molecule, the Activity in assay [15] is 0.1%; in assay [16], “Dose-dependent effect”; in [17], “Dose-dependent effect”; in [18], “Dose-dependent effect”; in [19], 0.1%; in assay [20], 80.5%. Further, the Activity in assay [21] is on record as 70.4%. The outcome in assay [2], in [6], in [10], in assay [11], in [13] and in assay [14] was Active. In assay [5], the inhibition result was “Dose-dependent effect”. In assay [12], the EC50 is 2410 nM.
